No end group written: not given here.

One test has as its system adult male rats. Description: LH and testosterone in intact adult male rats after icv injection. It is filed as in vivo, rat. The conditions noted are these: 100 pmol kisspeptin-10 icv alone. The gist of the method: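 Intact adult male rats (280–310 g; 14 h light, 22°C) with lateral-ventricle cannulae (4 mm deep; 1 mm posterior, 1.2 mm lateral to bregma), tested 24–48 h after implantation. 5 μl icv injections at 60 min intervals; 100 pmol kisspeptin-10 given with the last. Controls received saline vehicle. Jugular blood was taken 60 min later (180 min). Serum testosterone was measured by commercial kit (sensitivity 0.1 ng/tube; intraassay CV 4.5%).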

The test system of another test is GnRH neurons. Description: GnRH neuron firing, targeted extracellular recordings in brain slices. The conditions noted are these: 1 nM, 5 min, n=7. The format is cell-based, mouse.

As to “kisspeptin-10 (YNWNSFGLRF; ends and bridges not checked; UniProt Q15726 112-121, looked up)”, in the test on adult male rats, the “testosterone levels at 60-min” value is 2.17 ± 0.2. Besides, the “effect on GnRH neuron firing activity” value in the test with GnRH neurons was “markedly increased GnRH neuron firing activity”.

The values above are taken from article PMC3035813 (The Journal of neuroscience : the official journal of the …, 2009).
